# Assay results collected from several papers.
# Each line is one published result; the experiments were not run side by side.
# Cell line: A549
# Observed: cell growth or viability
SMILES,test,conditions,endpoint,result
O=C1OC2(c3ccccc31)c1ccc(O)c(I)c1Oc1c2ccc(O)c1I,CCK-8,48 h,CC50,> 200 µM
O=C(O)CCCC/C=C\CCCc1ccccc1,MTS,,IC50,61 µM
Nc1nc(N)c2nc(CNc3ccc(C(=O)c4ccccc4)cc3)cnc2n1,ATP luminescence,,GI50,13.7 µM
C=C(C)[C@H](CC=C(C)C)Cc1c(O)cc(O)c2c1O[C@H](c1ccccc1O)CC2=O,MTT,48 h,IC50,36.1 µM
CCCCCCCCCC#CCCCCC(=O)O,MTS,24 h,IC50,16 µM
C=C(C)[C@H](CC=C(C)C)Cc1c(O)cc(O)c2c1O[C@H](c1ccc(O)cc1O)CC2=O,MTT,48 h,IC50,18.1 µM
O=C(O)CCCCC#CCCCCCCCCCc1ccccc1,MTS,24 h,IC50,18 µM
O=C1OC2(c3ccccc31)c1cc(Br)c(O)c(Br)c1Oc1c2cc(Br)c(O)c1Br,CCK-8,48 h,CC50,> 200 µM
Nc1nc(N)c2nc(CNc3ccc(C(=O)NCCc4ccccc4)cc3)cnc2n1,ATP luminescence,,GI50,38.8 µM
O=C1OC2(c3ccc(O)cc3Oc3cc(O)ccc32)c2ccc(NC(=S)NCCS)cc21,CCK-8,48 h,CC50,> 200 µM
COc1ccc(S(=O)(=O)ON=C2C=C(C)C(=O)C(C)=C2)cc1,,,CC50,> 30 µM
O=C(O)c1ccc2c(c1)C(=O)OC21c2ccc(O)cc2Oc2cc(O)ccc21,CCK-8,48 h,CC50,> 200 µM
C=C(C)C(O)Cc1c(O)c(CC=C(C)C)c2occ(-c3ccc(O)cc3)c(=O)c2c1O (stereo not drawn),MTT,100 µg/mL,viability,91.6%
O=C1OC2(c3ccccc31)c1ccc(O)c(Br)c1Oc1c2ccc(O)c1Br,CCK-8,48 h,CC50,> 200 µM
Nc1nc(N)c2nc(CNc3cccc4ccccc34)cnc2n1,ATP luminescence,,GI50,1.29 µM
